Bioassay records as filed in PubChem BioAssay.
Shown are actives, neighbours in structure and some others; about 1.3% of the full set was active somewhere.
TbHK1 inh – Trypanosoma brucei hexokinase 1 inhibitors, primary screen, biochemical, G6PDH-coupled NADH absorbance, MLSCN library; AID 1430, 2008; hexokinase 1 [Trypanosoma brucei]; recombinant TbHK1, G6PDH-coupled NADH A340; inhibition, % at 10 µM; hit rate 0.11% among 220,000;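 active = inhibition of 50% or more in the single-dose primary screen; inactive = inhibition below 50%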
Calb biofilm kill – clotrimazole potentiators killing C. albicans biofilm, primary screen, 4-compound mixtures; C. albicans biofilm persisters + clotrimazole, fluorescence viability; primary screen in compound mixtures of four per well; AID 1242, 2008; hit rate 0.02% among 120,000; inhibition, % at 7.6 µM;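 active = inhibition above 30.3% in the primary screen of four-compound pools, then above 30% when the compound was retested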;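 note: compounds exposed to preformed 24 h biofilms for 48 h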
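Test system: C. albicans biofilms. Buffer or medium: RPMI/MOPS medium, pH 7.0. Timing: 48 h compound exposure at 37 °C. Technique: Alamar Blue fluorescence. Evaluation: percent inhibition of biofilm viability.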
S1P3 antag – S1P3 receptor antagonists, primary screen, cell-based; CHO S1P3 NFAT-BLA reporter, FRET fluorescence, antagonist mode; inhibition, % at 4.98 µM; hit rate 0.27% among 170,000;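 active = inhibition above the plate cutoff, the mean inhibition of test wells on that plate plus 3 SD, cut at about 28% in these data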;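 note: cells challenged with S1P at its EC80 of 0.8 µM; blue over green emission ratio from cleaved BLA substrate after 4 h stimulation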
Target sequence (Q99500 whole entry, looked up): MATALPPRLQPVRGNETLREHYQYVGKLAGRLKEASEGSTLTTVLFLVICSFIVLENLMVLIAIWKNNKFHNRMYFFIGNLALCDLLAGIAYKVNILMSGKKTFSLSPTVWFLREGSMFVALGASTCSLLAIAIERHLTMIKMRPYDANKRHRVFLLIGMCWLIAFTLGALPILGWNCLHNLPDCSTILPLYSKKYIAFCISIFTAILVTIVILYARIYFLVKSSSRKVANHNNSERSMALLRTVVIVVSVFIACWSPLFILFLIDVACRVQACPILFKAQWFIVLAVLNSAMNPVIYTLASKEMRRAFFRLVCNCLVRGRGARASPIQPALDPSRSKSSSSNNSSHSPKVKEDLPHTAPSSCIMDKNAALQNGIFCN
S1P4 antag – S1P4 receptor antagonists, primary screen, cell-based; Sphingosine 1-phosphate receptor 4 (Homo sapiens), O95977; S1P4-expressing cells, antagonist mode, reporter read-out; inhibition, % at 4.98 µM; hit rate 0.26% among 220,000; in the data active = inhibition above about 29%
S1P4 agonist – S1P4 receptor agonists, primary screen, cell-based | activation, % at 4.98 µM | S1P4-expressing cell line, agonist reporter assay | Sphingosine 1-phosphate receptor 4 (Homo sapiens), O95977 | hit rate 0.35% among 220,000 | AID 1509, 2009; in the data active = activation above about 11%
Dynein transport – inhibitors of GR-EGFP nuclear translocation, primary screen, dynein cargo transport inhibitor project, imaging, high-content, 3617.4 mouse cells; hit rate 0.47% among 220,000; test concentration mostly 20 µM; stimulated with dexamethasone, 1 µM; hits give low values; z-score, hits read low; AID 1381, 2008;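 active = plate z-score of nuclear minus cytoplasmic receptor signal below a set negative limit, without overly bright fluorescence or cell loss, cut at about -3.5 in these data, passing the limit was not always enough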;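 note: z-score of nuclear minus cytoplasmic ring GR-EGFP intensity difference per well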
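Buffer or medium – tet-free medium with charcoal-stripped serum · Signal – automated 10x imaging of fixed Hoechst-stained cells · Also added – dexamethasone agonist, 1.0 µM final, for 30 min · Incubation – induction 48 h, compound 1 h, agonist 30 min · Read-out – GR-EGFP nuclear translocation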
S1P4 ag conf – S1P4 receptor agonists, retest, confirmation, cell-based, high throughput; shares compounds with S1P4 agonist; S1P4 agonist cell-based reporter assay; activation, % at 4.98 µM; hit rate 7% among 740; AID 1523, 2009; in the data active = activation above about 12%
S1P1 agonist – S1P1 receptor agonists, human, counter-screen for S1P4 agonist project, cell-based; AID 1563, 2009; hit rate 4% among 740; S1P1 agonist cell-based assay, activation; shares compounds with S1P4 agonist; activation, % at 4.98 µM; in the data active = activation above about 21%
Target sequence (P21453 whole entry, looked up): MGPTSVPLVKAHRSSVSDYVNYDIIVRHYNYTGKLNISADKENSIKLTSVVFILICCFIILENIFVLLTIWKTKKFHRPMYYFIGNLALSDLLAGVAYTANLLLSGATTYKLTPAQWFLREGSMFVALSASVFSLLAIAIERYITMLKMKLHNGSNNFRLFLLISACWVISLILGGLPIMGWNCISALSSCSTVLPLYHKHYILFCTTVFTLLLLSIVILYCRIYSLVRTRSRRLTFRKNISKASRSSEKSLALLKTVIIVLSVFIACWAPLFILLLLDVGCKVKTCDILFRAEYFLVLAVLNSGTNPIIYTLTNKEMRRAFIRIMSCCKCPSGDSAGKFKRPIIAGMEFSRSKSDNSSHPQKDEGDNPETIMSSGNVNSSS
Numbers stand for hits; 0 = inactive; - = no result shown.

SMILES | TbHK1 inh | Calb biofilm kill | S1P3 antag | S1P4 antag | S1P4 agonist | Dynein transport | S1P4 ag conf | S1P1 agonist
CC(C)/C=N/Nc1nc(-c2ccc(Br)cc2)cs1 | 0 | 0 | 0 | 0 | 34 | 0 | 0 | 0
CN(C)c1ccc(C(=O)NCC2CCCO2)cc1 (stereo not given) | 0 | 0 | - | 0 | 0 | 0 | - | -
CCc1cc(=O)oc2c(CN3CCN(C)CC3)c(O)c(Cl)cc12 | 0 | - | - | 0 | 11 | 0 | 0 | 0
COc1ccc(SCC(=O)Nc2ccccc2Cl)cc1 | 0 | 0 | 0 | 0 | 114 | 0 | 0 | 0
CC1(C)c2cc(Cl)ccc2-n2c1cc(O)c(-c1ccccc1)c2=O | 0 | 0 | 0 | 0 | 0 | 0 | - | -
COc1cc(-n2c(=O)c3ccccc3n(Cc3cccc(C)c3)c2=O)cc(OC)c1OC | 0 | 0 | 0 | 0 | 31 | 0 | 0 | 0
CCOCCCn1c(=NC(=O)c2cccs2)c(C#N)cc2c(=O)n3ccccc3nc21 | 0 | 0 | 0 | 0 | 15 | 0 | 0 | 30
COc1ccc(NC(=O)CSc2nc3c(c(=O)n2-c2ccc(F)cc2)SCC3)c(OC)c1 | 0 | - | 0 | 0 | 13 | 0 | 0 | 0
Cc1nn(-c2ccccc2)c(Cl)c1/C=N/NS(=O)(=O)c1ccc(Br)cc1 | 0 | 0 | 0 | 0 | 51 | 0 | 0 | 0
Cc1cc2cc(CN(CCCO)S(=O)(=O)c3cccc4nsnc34)c(=O)[nH]c2cc1C | 0 | - | 0 | 0 | 0 | 0 | - | -
CCOC(=O)C1(CCCc2ccccc2)CCN(C(=O)CCC2=NNC(=O)CC2)CC1 | 0 | 0 | 0 | 0 | 0 | 0 | - | -
Oc1oc(C=Nc2ccc(F)cc2F)c2ccccc12 | 0 | 0 | 0 | 0 | 0 | 0 | - | -
Cc1onc(C(=O)N2CCOCC2)c1[N+](=O)[O-] | 0 | 0 | 0 | 0 | 19 | 0 | 0 | 0
O=C(COC(=O)c1cn(-c2ccccc2)nc1-c1cccs1)NC1CC1 | 0 | - | 0 | 0 | 34 | 0 | 0 | 0
CCCCN(Cc1ccccc1)C(=O)CCN1C(=O)C2C3C=CC(C3)C2C1=O (stereo not given) | 0 | 0 | 0 | 0 | 0 | 0 | - | -
CCOC(=O)c1cc(NC(=O)c2ccc(OC)cc2)c(=O)oc1-c1ccccc1 | 0 | - | - | 0 | 22 | 0 | 0 | 0
COC(=O)c1sccc1NC(=S)N1CCN(c2cccc(C)c2C)CC1 | 0 | 0 | 0 | 0 | 23 | 0 | 0 | 0
CCN1CCN(c2cc(C)c3cc(NC(=O)c4cccs4)ccc3n2)CC1 | 0 | 0 | 0 | 0 | 56 | 0 | 0 | 0
Cn1c(=O)c2c(nc(NCc3ccccc3)n2Cc2ccc(F)cc2)n(C)c1=O | 0 | - | 0 | 0 | 0 | 0 | - | -
O=C(Nc1ccn(Cc2ccccc2)n1)c1cccc(Cn2cc([N+](=O)[O-])cn2)c1 | 0 | 0 | 0 | 0 | 13 | 0 | 0 | 0
CCN1CCCC1CNC(=O)c1ccc(N2CCOCC2)c(NS(=O)(=O)c2ccc(OC)cc2)c1 (stereo not given) | 0 | 0 | 0 | 0 | 0 | 0 | - | -
CCCN(CCC)c1ccc(/C=C/c2ccc3cc(OCC)ccc3n2)cc1 | 0 | 0 | 0 | 0 | 17 | 0 | 30 | 47
O=c1cc(N2CCCCC2)nc2n1CCCS2 | 0 | - | - | 0 | 25 | 0 | 0 | 0
Cc1cccc(C(=O)NNc2ncnc3c2cnn3C)c1 | 0 | 0 | 0 | 0 | 15 | 0 | 0 | 0
Cc1nc(COc2ccccc2Cl)sc1-c1ccnc(N)n1 | 0 | 0 | 0 | 0 | 0 | 0 | - | -
SMILES | TbHK1 inh | Calb biofilm kill | S1P3 antag | S1P4 antag | S1P4 agonist | Dynein transport | S1P4 ag conf | S1P1 agonist
CC(=O)Nc1nc(SCc2ccc(Cl)cc2Cl)n[nH]1 | 0 | - | - | 0 | 12 | 0 | 0 | 0
COc1ccccc1NC(=O)c1ccc(NC(=O)CN2C(=O)CN(C)C2=O)cc1 | 0 | 0 | 0 | 0 | 0 | 0 | - | -
O=C(Nc1nc(-c2ccccc2)cs1)C1COc2ccccc2O1 (stereo not given) | 0 | - | - | 0 | 0 | 0 | - | -
Cc1ccc(-n2ncc3c(=O)n(CC(=O)OCc4ccccc4)cnc32)cc1 | 0 | - | 0 | 0 | 17 | 0 | 0 | 0
Cc1ccccc1CNc1ccc(C(CC(N)=O)NC(=O)c2ccccc2)cc1[N+](=O)[O-] (stereo not given) | 0 | 0 | - | - | - | 0 | - | -
COC(=O)c1ccc(-n2ccnc2)cc1 | 0 | 0 | 0 | 0 | 0 | 0 | - | -
Nc1nnc(N2CCCCC2)s1 | 0 | - | 0 | 0 | 0 | 0 | - | -
COc1cccc(SCC2CSc3nc4ccccc4c(=O)n32)c1 (stereo not given) | 0 | 0 | 0 | 0 | 0 | 0 | - | -
CSC1=NC(=O)/C(=C/c2ccc(SC)cc2)S1 | 0 | 0 | 0 | 0 | 0 | 0 | - | -
COCCN(C(=O)CCC(=O)Nc1cc(C)on1)C(C(=O)NC1CCCC1)c1ccccc1C (stereo not given) | 0 | 0 | 0 | 0 | 0 | 0 | - | -
O=C(CS(=O)(=O)c1ccc2ccccc2c1)N1CCCCCC1 | 0 | 0 | 0 | 0 | 0 | 0 | - | -
CC12CN3CCN(CC(C3)/C1=N\NC(=O)Nc1cccc(Cl)c1)C2 | 0 | 0 | 0 | 0 | 0 | 0 | - | -
CCN(C(=O)CSc1nnc2nc(C)cc(C)n12)c1ccccc1 | 0 | 0 | 0 | 0 | 0 | 0 | - | -
CN(Cc1cc(=O)n2ccsc2n1)C1CCCCC1 | 0 | 0 | 0 | 0 | 93 | 0 | 0 | 0
O=C(Cn1cnc2cc([N+](=O)[O-])ccc2c1=O)Nc1ccc2c(c1)OCO2 | 0 | 0 | 0 | 0 | 24 | 0 | 0 | 0
CCC(C(=O)OCC(=O)Nc1ccc(C(N)=O)cc1)c1ccccc1 (stereo not given) | 0 | 0 | 0 | 0 | 0 | 0 | - | -
CCOC(=O)CS(=O)(=O)c1ccc(O)cc1 | 0 | 0 | 0 | 0 | 22 | 0 | 0 | 0
CCCN1CCN(C(=O)Nc2ccc(C(=O)OCC)cc2)CC1 | 0 | - | - | 0 | 0 | 0 | - | -
Cn1c(SCc2ccccc2)nnc1-c1c[nH]c2ccccc12 | 0 | - | - | 0 | 0 | 0 | - | -
O=C(Nc1ccccc1C(=O)NC(Cc1c[nH]c2ccccc12)C(=O)O)c1ccccc1 (stereo not given) | 0 | 0 | 0 | 0 | 11 | 0 | 0 | 0
CCCCNC(=O)CCn1c(=O)c2ccccc2n(Cc2ccc(F)cc2)c1=O | 0 | 0 | 0 | 0 | 15 | 0 | 0 | 0
CC(C)CC(=O)NC(c1ccccc1Cl)c1c(O)ccc2ccccc12 (stereo not given) | 0 | 0 | 0 | 0 | 13 | 0 | 0 | 0
